According to ChEMBL document CHEMBL1122917, “Vinblastin-23-oyl amino acid derivatives: chemistry, physicochemical data, toxicity, and antitumor activities against P388 and L1210 leukemias” (J Med Chem, 1985):

What was measured:
Mus musculus [1] = assay: Number of survivors on 60th day at dose 40 mg/kg/day in 10 mice implanted with P388 leukemia cell line; 4/10; format: functional
Mus musculus [2] = assay: Number of survivors on 30th day at dose 40 mg/kg/day in 10 mice implanted with P388 leukemia cell line; 5/10; format: functional
Mus musculus [3] = assay: Number of survivors of DBA2 mice on 30th day after inoculation with L1210 leukemia cell line intravenously at a dose of 45 mg/kg/day; 0/10; format: functional; conditions: route intravenous
Mus musculus [4] = assay: Percent increase in life span at dose 40 mg/kg/day in 10 mice implanted with P388 leukemia cell line; format: functional
Summary of the method: (§1)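 Female DBA2 mice inoculated iv on day 0 with 10^4 P388 cells; single iv treatment on day 1 with drug as sulfate salt in physiological saline. Survival followed; %ILS from all deaths and survivors as (T/C × 100) − 100, maximal MST 30 days; survivors counted on days 30 and 60. Most experiments confirmed three times.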

Mus musculus [5] = assay: Number of survivors of DBA2 mice on 60th day after inoculation with L1210 leukemia cell line intravenously at a dose of 60 mg/kg/day; 0/10; format: functional; conditions: route intravenous
Mus musculus [6] = assay: Percent increase in life span at dose 55 mg/kg/day in 10 mice implanted with P388 leukemia cell line; format: functional; summary of the method: as §1
Mus musculus [7] = assay: Number of survivors on 60th day at dose 58 mg/kg/day in 10 mice implanted with P388 leukemia cell line; 0/10; format: functional
Mus musculus [8] = assay: Number of survivors on 60th day at dose 60 mg/kg/day in 10 mice implanted with P388 leukemia cell line for 1st scheduled day; 0/9; format: functional
Mus musculus [9] = assay: Percent increase in life span of DBA2 mice after inoculation with L1210 leukemia intravenously at a dose of 58 mg/kg per day; format: functional; conditions: route intravenous
Mus musculus [10] = assay: Number of survivors on 60th day at dose 65 mg/kg/day in 10 mice implanted with P388 leukemia cell line; 7/9; format: functional
Mus musculus [11] = assay: Number of survivors on 60th day at dose 10 mg/kg/day in 7 mice implanted with P388 leukemia cell line for 1,8.15 scheduled days; 0/10; format: functional
Mus musculus [12] = assay: Percent increase in life span at dose 6 mg/kg/day in 10 mice implanted with P388 leukemia cell line for 1st schedule day; format: functional
Mus musculus [13] = assay: Percent increase in life span at dose 8 mg/kg/day in 7 mice implanted with P388 leukemia cell line for 1,8,15 schedule days from Exp-2; format: functional
Mus musculus [14] = assay: Percent increase in life span of DBA2 mice after inoculation with L1210 leukemia intravenously at a dose of 10 mg/kg per day; format: functional; conditions: route intravenous
Mus musculus [15] = assay: Number of survivors on 60th day at dose 8 mg/kg/day in 7 mice implanted with P388 leukemia cell line for 1,8.15 scheduled days from Exp-1; 0/9; format: functional
Mus musculus [16] = assay: Number of survivors on 60th day at dose 5 mg/kg/day in 9 mice implanted with P388 leukemia cell line; 0/10; format: functional
Mus musculus [17] = assay: Number of survivors on 30th day at dose 7 mg/kg/day in 9 mice implanted with P388 leukemia cell line; 1 /9; format: functional
Mus musculus [18] = assay: Number of survivors of DBA2 mice on 60th day after inoculation with L1210 leukemia cell line intraperitoneally at a dose of 0.33 mg/kg/day; 0/10; format: functional; conditions: route intraperitoneal
Mus musculus [19] = assay: Number of survivors of DBA2 mice on 60th day after inoculation with L1210 leukemia cell line intraperitoneally at a dose of 4 mg/kg/day; 0/10; format: functional; conditions: route intraperitoneal
Mus musculus [20] = assay: Number of survivors on 30th day at dose 3 mg/kg/day in 10 mice implanted with P388 leukemia cell line; 0 /10; format: functional
Mus musculus [21] = assay: Number of survivors on 60th day at dose 10 mg/kg/day in 10 mice implanted with P388 leukemia cell line; 0/10; format: functional
Mus musculus [22] = assay: Number of survivors on 30th day at dose 1.5 mg/kg/day in 10 mice implanted with P388 leukemia cell line; 0/10; format: functional
Mus musculus [23] = assay: Number of survivors on 30th day at dose 0.5 mg/kg/day in 10 mice implanted with P388 leukemia cell line; 0/10; format: functional
Mus musculus [24] = assay: Number of survivors of DBA2 mice on 60th day after inoculation with L1210 leukemia cell line intravenously at a dose of 5.5 mg/kg/day; 0/10; format: functional; conditions: route intravenous
Mus musculus [25] = assay: Number of survivors of DBA2 mice on 30th day after inoculation with L1210 leukemia cell line intravenously at a dose of 4.5 mg/kg/day; 0/10; format: functional; conditions: route intravenous
Mus musculus [26] = assay: Number of survivors of DBA2 mice on 30th day after inoculation with L1210 leukemia cell line intravenously at a dose of 2.5 mg/kg/day; 0/10; format: functional; conditions: route intravenous
Mus musculus [27] = assay: Percent increase in life span of BDF1 mice after inoculation with P388 leukemia intraperitoneally at a dose of 1 mg/kg per day; conditions: P388, ip
Mus musculus [28] = assay: Number of survivors of DBA2 mice on 60th day after inoculation with L1210 leukemia cell line intravenously at a dose of 6.5 mg/kg/day; 0/10; format: functional; conditions: route intravenous
Mus musculus [29] = assay: Number of survivors of DBA2 mice on 30th day after inoculation with L1210 leukemia cell line intravenously at a dose of 3.5 mg/kg/day; 0/10; format: functional; conditions: route intravenous
Mus musculus [30] = assay: Percent increase in life span at dose 1 mg/kg/day in 10 mice implanted with P388 leukemia cell line; format: functional
Mus musculus [31] = assay: Number of survivors on 30th day at dose 1 mg/kg/day in 10 mice implanted with P388 leukemia cell line; 0/10; format: functional
Mus musculus [32] = assay: Number of survivors of DBA2 mice on 60th day after inoculation with L1210 leukemia cell line intravenously at a dose of 4.5 mg/kg/day; 0/10; format: functional; conditions: route intravenous
Mus musculus [33] = assay: Number of survivors of DBA2 mice on 60th day after inoculation with L1210 leukemia cell line intravenously at a dose of 3.5 mg/kg/day; 0/10; format: functional; conditions: route intravenous
Mus musculus [34] = assay: Number of survivors of DBA2 mice on 60th day after inoculation with L1210 leukemia cell line intravenously at a dose of 1.5 mg/kg/day; 0/10; format: functional; conditions: route intravenous
Mus musculus [35] = assay: Percent increase in life span at dose 2 mg/kg/day in 10 mice implanted with P388 leukemia cell line for 1st scheduled day; format: functional
Mus musculus [36] = assay: Number of survivors on 60th day at dose 2 mg/kg/day in 7 mice implanted with P388 leukemia cell line for 1,8,15 scheduled days; 0/11; format: functional
Mus musculus [37] = assay: Number of survivors on 60th day at dose 2 mg/kg/day in 10 mice implanted with P388 leukemia cell line for 1st scheduled day; 0/10; format: functional
Mus musculus [38] = assay: Number of survivors of DBA2 mice on 30th day after inoculation with L1210 leukemia cell line intraperitoneally at a dose of 2.5 mg/kg/day; 0/10; format: functional; conditions: route intraperitoneal
Mus musculus [39] = assay: Number of survivors of DBA2 mice on 60th day after inoculation with L1210 leukemia cell line intraperitoneally at a dose of 2.5 mg/kg/day; 0/10; format: functional; conditions: route intraperitoneal
Mus musculus [40] = assay: Percent increase in life span at dose 2.5 mg/kg/day in 7 mice implanted with P388 leukemia cell line for 1,8,15 scheduled days from Exp-1; format: functional

Question: `CCOC(=O)[C@H](Cc1c[nH]c2ccccc12)NC(=O)[C@@]1(O)[C@H](O)[C@]2(CC)C=CCN3CC[C@@]4(c5cc([C@@]6(C(=O)OC)C[C@H]7C[N@](CCc8c6[nH]c6ccccc86)C[C@](O)(CC)C7)c(OC)cc5N(C)[C@@]14C)[C@@H]32` was tested. Which Survivors (Mus musculus [1]) did it give?
Answer: Its Survivors is 4.

Question: What about the Survivors (Mus musculus [2]) of the same compound?
Answer: Its Survivors is 5.

Question: And the Survivors (Mus musculus [3])?
Answer: Its Survivors is 0.

Question: What about the ILS at 40 mg/kg/day (Mus musculus [4]) of the same compound?
Answer: Its ILS at 40 mg/kg/day is 58.8%.

Question: And the Survivors (Mus musculus [5])?
Answer: Its Survivors is 0.

Question: What about the ILS at 55 mg/kg/day (Mus musculus [6]) of the same compound?
Answer: The ILS at 55 mg/kg/day was over 183%.

Question: And the Survivors (Mus musculus [7])?
Answer: Its Survivors is 0.

Question: What about the Survivors (Mus musculus [8]) of the same compound?
Answer: The Survivors was 0.

Question: And the ILS at 58 mg/kg/day (Mus musculus [9])?
Answer: Its ILS at 58 mg/kg/day is 48.7%.

Question: What about the Survivors (Mus musculus [10]) of the same compound?
Answer: The Survivors was 7.

Question: With `CCOC(=O)[C@@H](NC(=O)[C@@]1(O)[C@H](O)[C@]2(CC)C=CCN3CC[C@@]4(c5cc([C@@]6(C(=O)OC)C[C@H]7C[N@](CCc8c6[nH]c6ccccc86)C[C@](O)(CC)C7)c(OC)cc5N(C)[C@@]14C)[C@@H]32)[C@@H](C)CC` as the compound, how does the Survivors (Mus musculus [11]) read?
Answer: Its Survivors is 0.

Question: And the ILS at 6 mg/kg/day (Mus musculus [12])?
Answer: The ILS at 6 mg/kg/day was 74%.

Question: And the ILS at 8 mg/kg/day (Mus musculus [13])?
Answer: The ILS at 8 mg/kg/day was over 482%.

Question: What about the ILS at 10 mg/kg/day (Mus musculus [14]) of the same compound?
Answer: Its ILS at 10 mg/kg/day is 27%.

Question: And the Survivors (Mus musculus [15])?
Answer: Its Survivors is 0.

Question: What about the Survivors (Mus musculus [16]) of the same compound?
Answer: The Survivors was 0.

Question: With `CC[C@]1(O)C[C@@H]2CN(CCc3c([nH]c4ccccc34)[C@@](C(=O)OC)(c3cc4c(cc3OC)N(C)[C@H]3[C@@](O)(C(=O)OC)[C@H](OC(C)=O)[C@]5(CC)C=CCN6CC[C@]43[C@@H]65)C2)C1` [VINBLASTINE] as the compound, how does the Survivors (Mus musculus [17]) read?
Answer: Its Survivors is 1.

Question: What about the Survivors (Mus musculus [18]) of the same compound?
Answer: Its Survivors is 0.

Question: And the Survivors (Mus musculus [19])?
Answer: Its Survivors is 0.

Question: And the Survivors (Mus musculus [20])?
Answer: The Survivors was 0.

Question: What about the Survivors (Mus musculus [21]) of the same compound?
Answer: The Survivors was 0.

Question: With `CC[C@]1(O)C[C@H]2CN(CCc3c([nH]c4ccccc34)[C@@](C(=O)OC)(c3cc4c(cc3OC)N(C=O)[C@H]3[C@@](O)(C(=O)OC)[C@H](OC(C)=O)[C@]5(CC)C=CCN6CC[C@]43[C@@H]65)C2)C1` [VINCRISTINE] as the compound, how does the Survivors (Mus musculus [22]) read?
Answer: The Survivors was 0.

Question: And the Survivors (Mus musculus [23])?
Answer: The Survivors was 0.

Question: And the Survivors (Mus musculus [24])?
Answer: Its Survivors is 0.

Question: What about the Survivors (Mus musculus [25]) of the same compound?
Answer: The Survivors was 0.

Question: And the Survivors (Mus musculus [26])?
Answer: The Survivors was 0.

Question: And the ILS at 1 mg/kg/day (Mus musculus [27])?
Answer: Its ILS at 1 mg/kg/day is 47%.

Question: And the Survivors (Mus musculus [28])?
Answer: The Survivors was 0.

Question: What about the Survivors (Mus musculus [29]) of the same compound?
Answer: The Survivors was 0.

Question: What about the ILS at 1 mg/kg/day (Mus musculus [30]) of the same compound?
Answer: Its ILS at 1 mg/kg/day is 16%.

Question: And the Survivors (Mus musculus [31])?
Answer: The Survivors was 0.

Question: And the Survivors (Mus musculus [32])?
Answer: The Survivors was 0.

Question: What about the Survivors (Mus musculus [33]) of the same compound?
Answer: Its Survivors is 0.

Question: And the Survivors (Mus musculus [34])?
Answer: Its Survivors is 0.

Question: What does the source list for `CC[C@]1(O)C[C@@H]2CN(CCc3c([nH]c4ccccc34)[C@@](C(=O)OC)(c3cc4c(cc3OC)N(C)[C@H]3[C@@](O)(C(N)=O)[C@H](O)[C@]5(CC)C=CCN6CC[C@]43[C@@H]65)C2)C1` [VINDESINE]?
Answer: ILS at 2 mg/kg/day (Mus musculus [35]): 28%; Survivors (Mus musculus [36]): 0; Survivors (Mus musculus [37]): 0; Survivors (Mus musculus [38]): 0; Survivors (Mus musculus [39]): 0; ILS at 2.5 mg/kg/day (Mus musculus [40]): 31%
